The source made the active and inactive calls. The calls are words filed in the database; no cut-off is given here.
How the values were obtained:
[1] = Cytotoxicity against human Caco2 cells after 3 to 4 days; assay type: cell-based; conditions: Caco-2 cells
Summary of the method: (§1)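 Cells seeded at 20,000–75,000 per well with compound dilutions, incubated 3–4 days at 37°C, and counted on a Coulter particle counter; CC50 is the concentration inhibiting proliferation by 50%.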

[2] = Cytotoxicity against human U87 cells after 3 to 4 days; assay type: cell-based, U-87MG ATCC; summary of the method: as §1
[3] = tested on: Human immunodeficiency virus 1; experiment: Antiviral activity against X4 tropic HIV-1 3B infected in human Raji cells expressing DC-SIGN gene assessed as inhibition of virus capture by Raji cells after 60 mins by ELISA; assay type: functional, organism-based; conditions: Human immunodeficiency virus 1, 3B, 1 h
[4] = tested on: Human immunodeficiency virus 1; experiment: Antiviral activity against R5 tropic HIV-1 Bal infected in human Raji cells expressing DC-SIGN gene assessed as inhibition of virus capture by Raji cells after 60 mins by ELISA; assay type: functional, organism-based; conditions: Human immunodeficiency virus 1, Bal, 1 h
[5] = tested on: Human immunodeficiency virus 1; experiment: Binding affinity to HIV-1 HXB2 gp41 assessed as association rate constant after 6 mins by SPR analysis in presence of 10 mM CaCl2
[6] = Binding affinity to HIV-1 HXB2 gp41 after 6 mins by SPR analysis in presence of 10 mM CaCl2; set-up: species or system Human immunodeficiency virus 1
PBMC [7] = experiment: Immunostimulatory activity against human PBMC assessed as IL-6 production at 21 uM after 72 hrs; assay type: functional, cell-based
Summary of the method: (§2)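 Unstimulated PBMCs and PHA-blasts from three donors, in three independent experiments, cultured with test compound at 20 μg/ml (21 or 22 μM). Supernatants collected after 72 h. The cytokine profile was read on a Bio-Plex 27-plex human cytokine bead immunoassay, using beads coupled to cytokine-specific monoclonal antibodies and run per the kit instructions.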

PBMC [8] = experiment: Immunostimulatory activity against human PBMC assessed as eotoxin production at 21 uM after 72 hrs; assay type: functional, cell-based
Summary of the method: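 In three independent experiments, PBMCs and PHA-blasts from three donors were cultured with compound for 72 h. Supernatants were analysed with a bead-based 27-plex human cytokine immunoassay covering interleukins, chemokines, growth factors, IFN-γ and TNF-α.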

PBMC [9] = experiment: Immunostimulatory activity against human PBMC assessed as FGF production at 21 uM after 72 hrs; assay type: functional, cell-based
Summary of the method: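 PBMCs and PHA blasts from three donors (three independent experiments) cultured with 21 μM compound; supernatants collected at 72 h; cytokines quantified with the Bio-Plex human 27-plex bead immunoassay.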

PBMC [10] = experiment: Immunostimulatory activity against human PBMC assessed as MIP-1alpha production at 21 uM after 72 hrs; assay type: functional, cell-based; summary of the method: as §2
PBMC [11] = experiment: Immunostimulatory activity against human PBMC assessed as MIP-1beta production at 21 uM after 72 hrs; assay type: functional, cell-based; summary of the method: as §2
PBMC [12] = experiment: Immunostimulatory activity against human PBMC assessed as PDGF production at 21 uM after 72 hrs; assay type: functional, cell-based; summary of the method: as §2
PBMC [13] = experiment: Immunostimulatory activity against human PBMC assessed as RANTES production at 21 uM after 72 hrs; assay type: functional, cell-based; summary of the method: as §2
PBMC [14] = experiment: Immunostimulatory activity against human PBMC assessed as TNF-alpha production at 21 uM after 72 hrs; assay type: functional, cell-based; summary of the method: as §2
PBMC [15] = experiment: Immunostimulatory activity against human PBMC assessed as VEGF production at 21 uM after 72 hrs; assay type: functional, cell-based; summary of the method: as §2
PBMC [16] = experiment: Immunostimulatory activity against human PBMC assessed as IL1-beta production at 22 uM after 72 hrs; assay type: functional, cell-based; summary of the method: as §2
PBMC [17] = experiment: Immunostimulatory activity against human PBMC assessed as IL-1ra production at 22 uM after 72 hrs; assay type: functional, cell-based; summary of the method: as §2
PBMC [18] = experiment: Immunostimulatory activity against human PBMC assessed as IL-2 production at 22 uM after 72 hrs; assay type: functional, cell-based; summary of the method: as §2
PBMC [19] = experiment: Immunostimulatory activity against human PBMC assessed as IL-9 production at 22 uM after 72 hrs; assay type: functional, cell-based; summary of the method: as §2
PBMC [20] = experiment: Immunostimulatory activity against human PBMC assessed as IL-12 production at 22 uM after 72 hrs; assay type: functional, cell-based; summary of the method: as §2
PBMC [21] = experiment: Immunostimulatory activity against human PBMC assessed as FGF production at 22 uM after 72 hrs; assay type: functional, cell-based
PBMC [22] = experiment: Immunostimulatory activity against human PBMC assessed as GM-CSF production at 22 uM after 72 hrs; assay type: functional, cell-based
PBMC [23] = experiment: Immunostimulatory activity against human PBMC assessed as MIP-1alpha production at 22 uM after 72 hrs; assay type: functional, cell-based; summary of the method: as §2
PBMC [24] = experiment: Immunostimulatory activity against human PBMC assessed as PDGF production at 22 uM after 72 hrs; assay type: functional, cell-based; summary of the method: as §2
PBMC [25] = experiment: Immunostimulatory activity against human PBMC assessed as suppression of G-CSF production at 21 uM after 72 hrs; assay type: functional; summary of the method: as §2
[26] = tested on: Human immunodeficiency virus 1; experiment: Antiviral activity against HIV-1 3B infected in human HUT78 cells assessed as prevention of syncytium formation between persistently HIV-1 3B-infected HUT-78 cells and uninfected SupT1 cells compound preexposed at pH 4 after 3 to 4 days by ELISA; assay type: functional, organism-based; conditions: SUP-T1
[27] = tested on: Human immunodeficiency virus 1; experiment: Antiviral activity against HIV-1 3B infected in human HUT78 cells assessed as prevention of syncytium formation between persistently HIV-1 3B-infected HUT-78 cells and uninfected SupT1 cells compound preexposed to high temperature after 3 to 4 days by ELISA; assay type: functional, organism-based; conditions: SUP-T1
[28] = tested on: Human immunodeficiency virus 1; experiment: Binding affinity to HIV-1 3B gp120 after 6 mins by SPR analysis at pH 4
[29] = tested on: Human immunodeficiency virus 1; experiment: Antiviral activity against X4 tropic HIV-1 Bal infected in human PBMC assessed as inhibition of viral replication […] by ELISA; assay type: functional, organism-based; conditions: Human immunodeficiency virus 1, Bal
Summary of the method: (§3)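 PBMCs from healthy donors were stimulated with PHA (2 μg/ml) for 3 days, then seeded at 0.5 × 10^6 cells/well in RPMI 1640 with 10% FCS, IL-2 (25 U/ml) and compound. Virus was added at a final 250 pg p24/ml. Supernatant was taken at day 12 for p24 antigen ELISA.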

[30] = tested on: Human immunodeficiency virus 1; experiment: Ratio of EC90 to EC50 for R5 tropic HIV-1 clade A/E isolate ID12 infected in human PBMC; assay type: functional
[31] = tested on: Human immunodeficiency virus 2; experiment: Antiviral activity against HIV-2 ROD infected in human MT4 cells assessed as inhibition of virus-induced cytopathicity after 7 days by trypan blue staining; assay type: functional, organism-based; conditions: Human immunodeficiency virus 2, ISOLATE ROD, MT4, 168 h
[32] = Antiviral activity against SIV mac251 infected in human MT4 cells assessed as inhibition of virus-induced cytopathicity after 7 days by trypan blue staining; assay type: functional, cell-based, Simian immunodeficiency virus - mac; conditions: Simian immunodeficiency virus, 251, MT4, 168 h
Summary of the method: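 MT-4 cells (5 × 10^5/ml) infected with SIV at 100 CCID50/ml, mixed 1:1 with compound dilutions, incubated at 37°C; viable cells in infected and mock-infected cultures counted by trypan blue; EC50 and CC50 are concentrations reducing viable cell number by 50% in each.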

[33] = tested on: Human immunodeficiency virus 1; experiment: Antiviral activity against R5 tropic HIV-1 clade A isolate UG273 infected in human PBMC assessed as inhibition of viral replication […] by ELISA; assay type: functional, organism-based; conditions: Human immunodeficiency virus 1, clade A isolate UG273; summary of the method: as §3
[34] = tested on: Human immunodeficiency virus 2; experiment: Ratio of EC90 to EC50 for X4 tropic HIV-2 BV-5061 W infected in human PBMC
[35] = tested on: Human immunodeficiency virus 1; experiment: Antiviral activity against R5 tropic HIV-1 clade F isolate BZ163 infected in human PBMC assessed as inhibition of viral replication after 12 days by ELISA; conditions: Human immunodeficiency virus 1, clade F isolate BZ163, 12 days

SMILES	CC50 [1]	CC50 [2]	IC50 [3]	IC50 [4]	Ka [5]	Kd [6]	Activity (PBMC [7])	Activity (PBMC [8])	Activity (PBMC [9])	Activity (PBMC [10])	Activity (PBMC [11])	Activity (PBMC [12])	Activity (PBMC [13])	Activity (PBMC [14])	Activity (PBMC [15])	Activity (PBMC [16])	Activity (PBMC [17])	Activity (PBMC [18])	Activity (PBMC [19])	Activity (PBMC [20])	other results
CN[C@@H]1[C@H](O[C@@H]2OC[C@@H](O)[C@H](O)[C@H]2O)[C@@H](O)[C@H](O[C@H]2c3cc(C)c(C(=O)N[C@H](C)C(=O)O)c(O)c3-c3c(cc4c(c3O)C(=O)c3cc(OC)cc(O)c3C4=O)[C@@H]2O)O[C@@H]1C [PRADIMICIN A]	> 50 µM	> 50 µM	3.5 µM	17 µM	1.96 ×10³ /M/s	14.9 µM	inactive	inactive	inactive	inactive	inactive	inactive	inactive	inactive	inactive	inactive	inactive	inactive	inactive	inactive	Activity (PBMC [21]): inactive; Activity (PBMC [22]): inactive; Activity (PBMC [23]): inactive; Activity (PBMC [24]): inactive; fold change (FC) (PBMC [25]): 2; Activity [26]: Active; Activity [27]: Active; Activity [28]: Active; EC50 [29]: 2.2 µM; Ratio [30]: 2; EC50 [31]: 5 µM; EC50 [32]: 5 µM; EC50 [33]: 5.9 µM; Ratio [34]: 2; EC50 [35]: 8 µM
CN[C@@H]1[C@H](O[C@@H]2O[C@H](CO)[C@@H](O)[C@H](OS(=O)(=O)O)[C@H]2O)[C@@H](O)[C@H](O[C@H]2c3cc(C)c(C(=O)N[C@H](C)C(=O)O)c(O)c3-c3c(cc4c(c3O)C(=O)c3cc(OC)cc(O)c3C4=O)[C@@H]2O)O[C@@H]1C [PRADIMICIN S]	> 230 µM	> 230 µM	11 µM	21 µM	2.73 ×10³ /M/s	9.93 µM	inactive	inactive	inactive	inactive	inactive	inactive	inactive	inactive	inactive	inactive	inactive	inactive	inactive	inactive	Activity (PBMC [21]): inactive; Activity (PBMC [22]): inactive; Activity (PBMC [23]): inactive; Activity (PBMC [24]): inactive; fold change (FC) (PBMC [25]): 2; Activity [26]: Active; Activity [27]: Active; Activity [28]: Active; EC50 [29]: 5.3 µM; Ratio [30]: 2; EC50 [31]: 4.7 µM; EC50 [32]: 8.1 µM; EC50 [33]: 15 µM; Ratio [34]: 2; EC50 [35]: 17 µM

From ChEMBL document CHEMBL1671680, “Pradimicin S, a highly soluble nonpeptidic small-size carbohydrate-binding antibiotic, is an anti-HIV drug lead for both microbicidal and systemic use” (Antimicrob Agents Chemother, 2010)
